Measurements from ChEMBL document CHEMBL1133014, “Design, synthesis, and SAR of novel carbapenem antibiotics with high stability to Xanthomonas maltophilia oxyiminocephalosporinase type II” (2000).
Values after ≈ are worked out from the molar mass of the structure shown.

How the values were obtained:
Assay type in all cases: functional
Escherichia coli = assay: In vitro antimicrobial activity against Escherichia coli ATCC 39188 was determined
How it was run: (§1)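 MIC by agar dilution: organisms applied onto antibiotic-containing agar plates with a Steers-type replicator. MIC taken as the lowest concentration preventing visible growth, averaged from duplicate determinations (± standard error).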

[1] = In vitro antimicrobial activity against Xanthomonas maltophilia GN 12873 was determined; conditions: Stenotrophomonas maltophilia; how it was run: as §1
Staphylococcus aureus [2] = assay: In vitro antimicrobial activity against Staphylococcus aureus 95 (methicillin-resistant strain) was determined
How it was run: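 Agar dilution MIC: organisms were deposited onto medicated agar plates with a Steers-type replicator. MIC was read as the lowest antibiotic concentration preventing visible growth. Values are averages of duplicate determinations with standard error.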

[3] = test system: Stenotrophomonas maltophilia; assay: Minimum protective concentration against beta-lactamase of Xanthomonas maltophilia GN 12873 (CXase-II)
How it was run: (§2)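 Minimum protective concentration taken as the lowest β-lactam concentration protecting a chromogenic indicator from β-lactamase hydrolysis within 1.0 h under standard conditions. Hydrolysis was read as a distinct red color. Compound stability without enzyme was checked at 37 °C in phosphate buffer, pH 6.5.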

Pseudomonas aeruginosa [4] = assay: In vitro antimicrobial activity against Pseudomonas aeruginosa 18S-H was determined; how it was run: as §1
[5] = In vitro antimicrobial activity against Xanthomonas maltophilia GN 12873 in combination (1:1 w/w) with imipenem; conditions: Stenotrophomonas maltophilia; how it was run: as §1
Staphylococcus aureus [6] = assay: In vitro antimicrobial activity against Staphylococcus aureus FDA 209P was determined; how it was run: as §1
Pseudomonas aeruginosa [7] = assay: Minimum protective concentration against beta-lactamase of Pseudomonas aeruginosa 18S-H; how it was run: as §2
Staphylococcus aureus [8] = assay: Minimum protective concentration against beta-lactamase of Staphylococcus aureus 95; how it was run: as §2
Klebsiella pneumoniae = assay: In vitro antimicrobial activity against Klebsiella pneumoniae NCTC 418 was determined; how it was run: as §1
Pseudomonas aeruginosa [9] = assay: In vitro antimicrobial activity against Pseudomonas aeruginosa 1101-75 was determined; how it was run: as §1
[10] = test system: Stenotrophomonas maltophilia; assay: Minimum protective concentration against beta-lactamase of Xanthomonas maltophilia GN 12873 (CXase-I); how it was run: as §2

Compound	MIC (Escherichia coli) [µg/mL]	MIC [1] [µg/mL]	MIC (Staphylococcus aureus [2]) [µg/mL]	MPC [3] [µg/mL]	MIC (Pseudomonas aeruginosa [4]) [µg/mL]	MIC [5] [µg/mL]	MIC (Staphylococcus aureus [6]) [µg/mL]	MPC (Pseudomonas aeruginosa [7]) [µg/mL]	MPC (Staphylococcus aureus [8]) [µg/mL]	MIC (Klebsiella pneumoniae) [µg/mL]	MIC (Pseudomonas aeruginosa [9]) [µg/mL]	MPC [10] [µg/mL]
COC(=O)CC1=C(C(=O)O)N2C(=O)[C@@H](NC(=O)Cc3ccccc3)[C@H]2C1 (racemic)	0.67 (≈ 1.87 µM)	5.97 (≈ 16.7 µM)	18.5 (≈ 51.7 µM)	35	21.3 (≈ 59.4 µM)	0.98	0.04 (≈ 0.112 µM)	8.74	6.87	0.77 (≈ 2.15 µM)	1.8 (≈ 5.02 µM)	30.4
O=C(Cc1ccccc1)N[C@@H]1C(=O)N2C(C(=O)O)=C(CCO)C[C@H]12 (racemic)	0.75 (≈ 2.27 µM)	6.73 (≈ 20.4 µM)	19.2 (≈ 58.2 µM)	42.1	22.6 (≈ 68.5 µM)	0.77	0.07 (≈ 0.212 µM)	6.98	7.18	0.88 (≈ 2.66 µM)	3.51 (≈ 10.6 µM)	36.7
O=C(Cc1ccccc1)N[C@@H]1C(=O)N2C(C(=O)O)=CC[C@H]12 (racemic)	0.98 (≈ 3.42 µM)	10.3 (≈ 35.9 µM)	30.7 (≈ 107 µM)	33.6	31.6 (≈ 110 µM)	2.15	0.12 (≈ 0.419 µM)	4.21	3.45	1.92 (≈ 6.71 µM)	8.91 (≈ 31.1 µM)	30
CC(=O)OCCC1=C(C(=O)O)N2C(=O)[C@@H](NC(=O)Cc3ccccc3)[C@H]2C1 (racemic)	0.69 (≈ 1.85 µM)	4.12 (≈ 11.1 µM)	14.9 (≈ 40.1 µM)	47.8	17.2 (≈ 46.2 µM)	0.39	0.05 (≈ 0.134 µM)	5.87	6.12	1.08 (≈ 2.9 µM)	2.87 (≈ 7.71 µM)	27.5
C[C@@H](O)[C@H]1C(=O)N2C(C(=O)O)=C(SCCNC=N)C[C@H]12.O [IMIPENEM]	0.35	> 128	15.7	0.87	35.6	–	0.02	35.61	30.12	0.4	4.71	46.8
CC1(C)S[C@@H]2[C@H](NC(=O)Cc3ccccc3)C(=O)N2[C@H]1C(=O)O [PENICILLIN G]	2.87 (≈ 8.58 µM)	> 128	> 128	28.8	> 128	–	0.51 (≈ 1.53 µM)	1.03	1.85	> 128	> 128	23.6
O=C(Cc1ccccc1)N[C@@H]1C(=O)N2C(C(=O)O)=C(C(=O)O)C[C@H]12 (racemic)	0.48 (≈ 1.45 µM)	9.61 (≈ 29.1 µM)	13.9 (≈ 42 µM)	29.4	28.2 (≈ 85.3 µM)	1.58	0.03 (≈ 0.0908 µM)	2.38	2.2	0.56 (≈ 1.7 µM)	5.63 (≈ 17 µM)	25.5
COC(=O)C1=C(C(=O)O)N2C(=O)[C@@H](NC(=O)Cc3ccccc3)[C@H]2C1 (racemic)	0.2 (≈ 0.581 µM)	12.1 (≈ 35.2 µM)	8.3 (≈ 24.1 µM)	16.7	12.1 (≈ 35.1 µM)	2.01	0.01 (≈ 0.029 µM)	1.02	0.98	0.15 (≈ 0.436 µM)	0.89 (≈ 2.58 µM)	14.6
